Measured values as given in ChEMBL document CHEMBL1681705, “Optimisation of ITK inhibitors through successive iterative design cycles” (Bioorg Med Chem Lett, 2011).

Tests used:
[1] = target: Mitogen-activated protein kinase 11 (Homo sapiens) (UniProt Q15759); experiment: Inhibition of SAPK2b at 1 uM
[2] = target: Vascular endothelial growth factor receptor 2 (Homo sapiens) (UniProt P35968); experiment: Inhibition of KDR at 1 uM; values are per cent of control
[3] = target: Tyrosine-protein kinase Fes/Fps (Homo sapiens) (UniProt P07332); experiment: Inhibition of Fes at 0.1 uM; values are per cent of control
[4] = target: Mitogen-activated protein kinase 10 (Homo sapiens) (UniProt P53779); experiment: Inhibition of JNK3 at 0.1 uM; values are per cent of control
[5] = target: Ribosomal protein S6 kinase alpha-1 (Homo sapiens) (UniProt Q15418); experiment: Inhibition of Rsk1 at 1 uM
[6] = Inhibition of MAPK2 at 1 uM; details: values are per cent of control
[7] = target: Hepatocyte growth factor receptor (Homo sapiens) (UniProt P08581); experiment: Inhibition of Met at 1 uM
Method in brief: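 Single-point screen within a 108-kinase selectivity panel. Each kinase was tested with inhibitor at 0.1 and 1.0 micromolar, and activity was recorded as percent inhibition.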

[8] = target: CDK6/cyclin D3 (Homo sapiens) (UniProt P30281+Q00534); experiment: Inhibition of CDK6/cyclin D3 at 0.1 uM; values are per cent of control
[9] = Inhibition of PKA at 0.1 uM; values are per cent of control
[10] = target: ALK tyrosine kinase receptor (Homo sapiens) (UniProt Q9UM73); experiment: Inhibition of ALK at 0.1 uM; values are per cent of control
[11] = target: T1, Mitogen-activated protein kinase 12 (Homo sapiens) (UniProt P53778); experiment: Inhibition of SAPK3 at 1 uM
T1 sequence (whole entry): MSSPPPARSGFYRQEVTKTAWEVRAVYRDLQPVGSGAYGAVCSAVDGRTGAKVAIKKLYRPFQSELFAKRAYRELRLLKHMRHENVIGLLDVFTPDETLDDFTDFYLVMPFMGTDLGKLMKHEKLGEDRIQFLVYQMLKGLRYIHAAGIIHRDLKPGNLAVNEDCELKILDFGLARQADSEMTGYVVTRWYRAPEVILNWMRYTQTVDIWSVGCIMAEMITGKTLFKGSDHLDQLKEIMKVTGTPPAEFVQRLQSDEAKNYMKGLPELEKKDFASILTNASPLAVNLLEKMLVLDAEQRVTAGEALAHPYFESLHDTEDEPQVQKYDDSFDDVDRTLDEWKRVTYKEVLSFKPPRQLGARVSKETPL

[12] = target: Tyrosine-protein kinase Yes (Homo sapiens) (UniProt P07947); experiment: Inhibition of Yes at 1 uM; values are per cent of control
[13] = target: Myosin light chain kinase, smooth muscle (Homo sapiens) (UniProt Q15746); experiment: Inhibition of MLCK at 1 uM; values are per cent of control
[14] = target: Ribosomal protein S6 kinase beta-1 (Homo sapiens) (UniProt P23443); experiment: Inhibition of p70S6K at 0.1 uM; values are per cent of control
[15] = target: T2, Ephrin type-A receptor 8 (Homo sapiens) (UniProt P29322); experiment: Inhibition of EphA8 at 0.1 uM; values are per cent of control
T2 sequence (whole entry): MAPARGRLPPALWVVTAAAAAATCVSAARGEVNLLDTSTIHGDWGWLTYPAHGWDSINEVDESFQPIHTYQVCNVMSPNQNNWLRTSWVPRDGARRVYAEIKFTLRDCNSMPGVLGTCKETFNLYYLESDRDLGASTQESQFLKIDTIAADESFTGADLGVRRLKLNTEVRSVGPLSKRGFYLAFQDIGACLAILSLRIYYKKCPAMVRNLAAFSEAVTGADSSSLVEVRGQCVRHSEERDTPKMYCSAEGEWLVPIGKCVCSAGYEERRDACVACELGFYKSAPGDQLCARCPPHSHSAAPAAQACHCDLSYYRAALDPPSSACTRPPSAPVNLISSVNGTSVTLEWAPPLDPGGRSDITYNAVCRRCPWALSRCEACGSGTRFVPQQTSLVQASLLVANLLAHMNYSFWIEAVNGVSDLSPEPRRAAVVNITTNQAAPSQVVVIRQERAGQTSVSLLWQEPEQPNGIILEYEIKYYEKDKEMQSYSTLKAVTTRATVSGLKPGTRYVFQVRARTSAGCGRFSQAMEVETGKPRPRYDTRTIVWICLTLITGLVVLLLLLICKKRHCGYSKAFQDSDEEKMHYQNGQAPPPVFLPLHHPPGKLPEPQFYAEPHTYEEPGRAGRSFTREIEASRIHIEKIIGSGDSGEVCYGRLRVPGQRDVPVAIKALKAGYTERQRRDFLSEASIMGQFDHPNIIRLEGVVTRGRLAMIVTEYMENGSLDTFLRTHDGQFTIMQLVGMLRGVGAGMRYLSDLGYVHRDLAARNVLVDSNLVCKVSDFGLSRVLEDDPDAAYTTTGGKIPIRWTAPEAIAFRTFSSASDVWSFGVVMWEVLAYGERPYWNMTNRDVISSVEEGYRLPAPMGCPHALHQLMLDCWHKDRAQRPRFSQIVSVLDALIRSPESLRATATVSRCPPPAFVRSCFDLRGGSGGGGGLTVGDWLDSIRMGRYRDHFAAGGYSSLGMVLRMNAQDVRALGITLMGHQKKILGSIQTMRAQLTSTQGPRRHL

[16] = target: T3, Serine/threonine-protein kinase Chk1 (Homo sapiens) (UniProt O14757); experiment: Inhibition of CHK1 at 0.1 uM; values are per cent of control
T3 sequence (whole entry): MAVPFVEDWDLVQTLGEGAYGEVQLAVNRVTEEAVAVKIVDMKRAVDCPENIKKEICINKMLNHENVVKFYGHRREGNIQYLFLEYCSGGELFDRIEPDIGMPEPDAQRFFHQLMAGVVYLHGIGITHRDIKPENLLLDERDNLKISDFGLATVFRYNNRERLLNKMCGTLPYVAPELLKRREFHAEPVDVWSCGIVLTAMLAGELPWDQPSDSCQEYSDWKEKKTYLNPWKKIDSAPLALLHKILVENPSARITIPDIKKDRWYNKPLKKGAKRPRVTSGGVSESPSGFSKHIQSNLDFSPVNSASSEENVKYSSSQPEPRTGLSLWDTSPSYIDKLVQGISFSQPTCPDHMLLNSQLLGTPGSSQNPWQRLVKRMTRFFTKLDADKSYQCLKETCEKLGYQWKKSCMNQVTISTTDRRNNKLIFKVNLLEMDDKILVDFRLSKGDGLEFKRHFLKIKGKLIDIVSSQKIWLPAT

Sequence of Tyrosine-protein kinase Fes/Fps (Homo sapiens) (P07332 whole entry): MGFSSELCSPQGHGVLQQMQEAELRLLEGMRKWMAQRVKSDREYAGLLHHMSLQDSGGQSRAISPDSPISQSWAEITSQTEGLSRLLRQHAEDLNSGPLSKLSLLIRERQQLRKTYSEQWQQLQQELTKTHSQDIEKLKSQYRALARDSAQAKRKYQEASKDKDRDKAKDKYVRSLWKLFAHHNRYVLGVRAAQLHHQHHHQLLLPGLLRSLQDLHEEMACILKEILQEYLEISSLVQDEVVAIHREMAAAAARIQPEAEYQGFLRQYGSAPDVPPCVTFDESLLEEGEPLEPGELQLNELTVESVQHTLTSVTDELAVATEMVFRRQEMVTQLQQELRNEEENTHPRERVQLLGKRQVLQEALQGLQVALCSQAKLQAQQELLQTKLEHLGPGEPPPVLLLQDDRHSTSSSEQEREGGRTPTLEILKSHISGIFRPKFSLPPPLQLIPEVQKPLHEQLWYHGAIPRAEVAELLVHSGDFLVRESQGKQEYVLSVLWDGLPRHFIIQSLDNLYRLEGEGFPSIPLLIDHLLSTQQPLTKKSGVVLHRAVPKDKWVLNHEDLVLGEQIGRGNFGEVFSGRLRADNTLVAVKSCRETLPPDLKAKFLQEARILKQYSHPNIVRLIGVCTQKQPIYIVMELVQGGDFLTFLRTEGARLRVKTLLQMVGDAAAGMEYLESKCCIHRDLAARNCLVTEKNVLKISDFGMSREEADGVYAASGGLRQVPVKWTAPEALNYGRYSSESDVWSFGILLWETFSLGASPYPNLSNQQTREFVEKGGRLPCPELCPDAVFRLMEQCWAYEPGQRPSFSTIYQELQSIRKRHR
Sequence of Mitogen-activated protein kinase 10 (Homo sapiens) (P53779 whole entry): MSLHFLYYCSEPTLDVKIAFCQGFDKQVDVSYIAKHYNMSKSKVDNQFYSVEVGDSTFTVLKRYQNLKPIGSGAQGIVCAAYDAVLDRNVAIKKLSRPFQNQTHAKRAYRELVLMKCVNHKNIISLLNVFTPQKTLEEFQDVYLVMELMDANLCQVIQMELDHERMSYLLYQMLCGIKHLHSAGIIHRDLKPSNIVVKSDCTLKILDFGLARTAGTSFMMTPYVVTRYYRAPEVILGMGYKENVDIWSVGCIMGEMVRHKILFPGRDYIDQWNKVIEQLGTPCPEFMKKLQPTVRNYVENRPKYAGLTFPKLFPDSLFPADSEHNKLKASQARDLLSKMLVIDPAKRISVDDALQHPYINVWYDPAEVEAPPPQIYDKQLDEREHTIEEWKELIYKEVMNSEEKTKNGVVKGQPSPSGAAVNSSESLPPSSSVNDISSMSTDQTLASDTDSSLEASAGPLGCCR
Sequence of ALK tyrosine kinase receptor (Homo sapiens) (Q9UM73 19-1620 limits assumed): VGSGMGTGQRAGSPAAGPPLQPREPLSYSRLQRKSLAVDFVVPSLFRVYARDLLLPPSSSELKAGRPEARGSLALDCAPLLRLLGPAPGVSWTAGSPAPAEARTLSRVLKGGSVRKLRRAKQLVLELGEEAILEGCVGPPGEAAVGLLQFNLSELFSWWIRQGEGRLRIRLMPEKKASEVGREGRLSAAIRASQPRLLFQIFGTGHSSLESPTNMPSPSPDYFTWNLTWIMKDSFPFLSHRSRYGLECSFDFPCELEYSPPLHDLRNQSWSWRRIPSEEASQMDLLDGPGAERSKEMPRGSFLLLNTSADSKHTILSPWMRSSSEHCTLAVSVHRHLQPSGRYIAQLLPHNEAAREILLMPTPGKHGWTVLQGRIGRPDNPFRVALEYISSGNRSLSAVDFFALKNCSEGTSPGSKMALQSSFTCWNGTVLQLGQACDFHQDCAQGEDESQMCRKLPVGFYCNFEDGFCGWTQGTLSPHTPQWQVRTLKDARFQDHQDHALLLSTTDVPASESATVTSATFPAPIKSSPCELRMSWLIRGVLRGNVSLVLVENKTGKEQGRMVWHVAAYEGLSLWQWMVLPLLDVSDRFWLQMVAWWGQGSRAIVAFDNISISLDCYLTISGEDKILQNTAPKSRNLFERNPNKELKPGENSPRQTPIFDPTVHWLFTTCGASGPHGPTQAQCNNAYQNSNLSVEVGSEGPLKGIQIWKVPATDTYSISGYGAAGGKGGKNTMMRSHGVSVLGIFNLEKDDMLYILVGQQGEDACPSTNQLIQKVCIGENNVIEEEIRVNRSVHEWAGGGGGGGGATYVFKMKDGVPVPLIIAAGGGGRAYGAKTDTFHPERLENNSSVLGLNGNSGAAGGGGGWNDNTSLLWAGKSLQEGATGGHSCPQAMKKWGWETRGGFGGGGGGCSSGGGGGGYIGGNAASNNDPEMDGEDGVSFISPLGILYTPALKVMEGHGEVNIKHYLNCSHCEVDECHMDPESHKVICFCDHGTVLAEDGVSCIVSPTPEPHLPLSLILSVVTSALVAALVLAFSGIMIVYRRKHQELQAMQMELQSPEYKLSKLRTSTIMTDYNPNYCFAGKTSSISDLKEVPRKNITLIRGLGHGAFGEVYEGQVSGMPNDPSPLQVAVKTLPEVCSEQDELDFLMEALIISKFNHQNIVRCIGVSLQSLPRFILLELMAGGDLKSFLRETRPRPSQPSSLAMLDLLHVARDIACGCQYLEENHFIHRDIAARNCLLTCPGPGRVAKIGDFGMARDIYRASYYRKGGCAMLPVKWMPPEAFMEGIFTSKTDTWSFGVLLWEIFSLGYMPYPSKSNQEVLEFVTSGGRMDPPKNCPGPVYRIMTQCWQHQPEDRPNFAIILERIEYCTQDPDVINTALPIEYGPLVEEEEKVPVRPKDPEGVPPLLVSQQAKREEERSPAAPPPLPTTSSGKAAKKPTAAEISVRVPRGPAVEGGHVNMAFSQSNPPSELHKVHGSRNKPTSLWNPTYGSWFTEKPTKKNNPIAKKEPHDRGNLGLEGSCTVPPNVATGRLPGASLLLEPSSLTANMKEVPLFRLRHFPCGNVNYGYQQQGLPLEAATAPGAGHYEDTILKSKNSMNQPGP
Sequence of Mitogen-activated protein kinase 11 (Homo sapiens) (Q15759 whole entry): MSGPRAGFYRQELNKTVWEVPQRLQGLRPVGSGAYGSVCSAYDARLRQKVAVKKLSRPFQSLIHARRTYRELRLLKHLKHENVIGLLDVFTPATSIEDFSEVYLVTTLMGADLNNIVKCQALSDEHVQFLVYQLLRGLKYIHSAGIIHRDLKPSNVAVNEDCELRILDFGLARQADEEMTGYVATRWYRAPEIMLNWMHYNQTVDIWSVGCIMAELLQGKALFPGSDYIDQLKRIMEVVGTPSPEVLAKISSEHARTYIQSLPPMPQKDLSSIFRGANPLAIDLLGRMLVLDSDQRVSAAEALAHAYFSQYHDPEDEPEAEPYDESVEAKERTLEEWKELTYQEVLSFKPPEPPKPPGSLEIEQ
Sequence of Hepatocyte growth factor receptor (Homo sapiens) (P08581 whole entry): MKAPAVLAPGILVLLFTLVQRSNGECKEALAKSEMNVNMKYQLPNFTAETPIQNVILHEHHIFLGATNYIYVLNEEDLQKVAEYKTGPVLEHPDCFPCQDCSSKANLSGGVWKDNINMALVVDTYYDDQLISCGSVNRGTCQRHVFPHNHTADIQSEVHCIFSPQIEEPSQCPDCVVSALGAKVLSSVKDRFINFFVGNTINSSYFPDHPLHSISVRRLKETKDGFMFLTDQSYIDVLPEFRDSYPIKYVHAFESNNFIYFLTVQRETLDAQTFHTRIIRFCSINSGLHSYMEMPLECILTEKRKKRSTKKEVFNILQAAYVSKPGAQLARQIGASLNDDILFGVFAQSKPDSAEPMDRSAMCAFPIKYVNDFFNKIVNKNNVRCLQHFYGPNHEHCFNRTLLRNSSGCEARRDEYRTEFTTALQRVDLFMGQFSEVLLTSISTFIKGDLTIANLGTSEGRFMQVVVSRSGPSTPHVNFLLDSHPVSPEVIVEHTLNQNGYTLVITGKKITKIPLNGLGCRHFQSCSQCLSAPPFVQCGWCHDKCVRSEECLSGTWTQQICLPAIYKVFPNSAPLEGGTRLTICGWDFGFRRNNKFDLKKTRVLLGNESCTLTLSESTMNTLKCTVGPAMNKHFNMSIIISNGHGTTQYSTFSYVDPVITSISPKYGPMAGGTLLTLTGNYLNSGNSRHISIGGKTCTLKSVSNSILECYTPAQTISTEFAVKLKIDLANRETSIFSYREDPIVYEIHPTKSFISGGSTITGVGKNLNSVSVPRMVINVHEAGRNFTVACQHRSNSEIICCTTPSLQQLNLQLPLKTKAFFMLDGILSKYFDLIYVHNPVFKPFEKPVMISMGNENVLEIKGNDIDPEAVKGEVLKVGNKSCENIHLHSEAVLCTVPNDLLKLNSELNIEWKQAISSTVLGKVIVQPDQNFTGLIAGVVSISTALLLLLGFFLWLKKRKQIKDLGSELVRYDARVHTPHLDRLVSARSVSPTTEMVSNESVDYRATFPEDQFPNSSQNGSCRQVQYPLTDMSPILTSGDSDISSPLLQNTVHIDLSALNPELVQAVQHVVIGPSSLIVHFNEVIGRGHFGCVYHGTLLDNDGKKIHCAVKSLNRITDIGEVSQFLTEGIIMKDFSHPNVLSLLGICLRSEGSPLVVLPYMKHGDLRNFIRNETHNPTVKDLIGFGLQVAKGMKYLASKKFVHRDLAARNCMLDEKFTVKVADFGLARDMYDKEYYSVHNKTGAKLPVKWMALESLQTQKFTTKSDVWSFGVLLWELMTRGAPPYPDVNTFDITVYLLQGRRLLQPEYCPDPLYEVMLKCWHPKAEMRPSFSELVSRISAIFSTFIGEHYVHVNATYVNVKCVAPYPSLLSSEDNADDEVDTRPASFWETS

Row | inhibition [1] | residual activity [2] | residual activity [3] | residual activity [4] | inhibition [5] | residual activity [6] | inhibition [7] | residual activity [8] | residual activity [9] | residual activity [10] | inhibition [11] | residual activity [12] | residual activity [13] | residual activity [14] | residual activity [15] | residual activity [16] | SMILES
1 | 86% | 21% | 28% | 98% | 1% | 84% | 28% | 80% | 41% | 47% | 95% | -3% | 63% | 59% | 92% | 90% | Cc1ccc2cc(-c3n[nH]c4ccc(NC5CCN(Cc6ccccc6)CC5)cc34)[nH]c2c1
2 | 91% | 5% | 3% | 73% | -1% | 64% | 6% | 70% | 42% | 27% | 82% | 0% | 44% | 33% | 97% | 18% | Cc1ccc2cc(-c3n[nH]c4ccc(NC5CCNC5)cc34)[nH]c2c1 (configuration not stated)
